The values below come from ChEMBL document CHEMBL4229525, “Anti-angiogenic and anticancer effects of baicalein derivatives based on transgenic zebrafish model” (Bioorg Med Chem, 2018).

For series [1], the species on record is Danio rerio. The series is described as follows: Toxicity in 24 to 72 hrs post fertilized zebra fish embryo harboring fli1:EGFP. The format is organism-based. The settings on record: zebrafish, in vivo. The procedure, abridged: (§1)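 Dechorionated Tg(fli1:EGFP) embryos at 24 hpf, 20 per group, were kept in 1 mL embryo water with compound at 28.5 °C for a further 48 h. Compound was tested at 1, 5, 10, 25, 50, 75, 100, 150 and 200 μM. At 72 hpf, embryos anaesthetised with 0.016% tricaine had their ISVs imaged by fluorescence microscopy, with SU5416 as positive control. Definitions used: LOEC is anti-angiogenic effect in most larvae; LOTC is lowest toxic concentration; LC100 is total embryo lethality. TI = LOTC/LOEC; AI = LC100/LOEC.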

Series [2] can be described thus: Antiangiogenic index, ratio of LC100 for 24 to 72 hrs post fertilized zebra fish embryo harboring fli1:EGFP to MEC for antiangiogenic activity in 24 to 72 hrs post fertilized zebra fish embryo harboring fli1:EGFP. The format is toxicity, organism-based, Danio rerio. The settings on record: fli1:EGFP transgenic, zebrafish, in vivo. Summed up: as §1
A short description of series [3]: Toxicity index, ratio of MTC for 24 to 72 hrs post fertilized zebra fish embryo harboring fli1:EGFP to MEC for antiangiogenic activity in 24 to 72 hrs post fertilized zebra fish embryo harboring fli1:EGFP. The format is organism-based, Danio rerio. The settings on record: fli1:EGFP transgenic, zebrafish, in vivo. Summed up:
as §1

The species entered for series [4] is Danio rerio. Nature of the series: Antiangiogenic activity in 24 to 72 hrs post fertilized zebra fish embryo harboring fli1:EGFP after 48 hrs by fluorescence microscopic analysis. The series is classed as functional. The procedure, abridged:
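Tg(fli1:EGFP) zebrafish: 20 dechorionated 24 hpf embryos per group in 1 mL embryo water with compound (1, 5, 10, 25, 50, 75, 100, 150, 200 μM), 28.5 °C for 48 h. Embryos anaesthetised in 0.016% tricaine; ISVs imaged by fluorescence microscopy at 72 hpf and scored for vessel defects and overall morphology. SU5416 positive control.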

As for `Cc1cc(C)c(/C=C2\C(=O)Nc3ccccc32)[nH]1` [SEMAXANIB], the LC100 in series [1] stood at 5 µM. Besides, in series [1], the MTC was 1.5 µM. Besides, the selectivity ratio in series [2] worked out at 5; in series [3], 1.5. In addition, in series [4], the MEC was determined as 1 µM.

On to `CCN(CC)C(=O)COc1c(O)cc2oc(-c3ccccc3)cc(=O)c2c1O`, for which the LC100 in series [1] came to 200 µM. The same compound yielded an MTC in series [1] of 200 µM. Moreover, the selectivity ratio in series [2] and in series [3] was 1 in each case. Further, in series [4], the MEC was 200 µM.

Consider `O=c1cc(-c2ccccc2)oc2cc(O)c(OCCCCO)c(O)c12`, for which the LC100 in series [1] is 30 µM. The compound also returned an MTC in series [1] of 10 µM. The selectivity ratio is 6 in series [2] and 2 in series [3]. In series [4], this compound displayed an MEC of 5 µM.

In series [1], `O=C(COc1c(OCc2ccccc2)cc2oc(-c3ccccc3)cc(=O)c2c1O)N1CCN(c2ncccn2)CC1` registered an LC100 of 100 µM and an MTC of 75 µM. In addition, in series [2], the selectivity ratio was 1.3. In addition, the selectivity ratio in series [3] was 1. Moreover, the MEC in series [4] was determined as 75 µM.

As to `O=c1cc(-c2ccccc2)oc2cc(O)c(OCCCCCNCCO)c(O)c12`, in series [1], the LC100 is 100 µM. This compound also yielded an MTC in series [1] of 50 µM. For the same compound, the values for the selectivity ratio in series [2] and in series [3] were 4 and 2, respectively. Moreover, the MEC in series [4] worked out at 25 µM.

Turning to `O=c1cc(-c2ccccc2)oc2cc(O)c(OCCCCCO)c(O)c12`, the LC100 in series [1] stood at 5 µM. In series [1], this compound displayed an MTC of 1 µM. In addition, the values for the selectivity ratio in series [2] and in series [3] were 5 and 1, respectively. This compound also showed an MEC in series [4] of 1 µM.

Regarding `O=C(COc1c(OCc2ccccc2)cc2oc(-c3ccccc3)cc(=O)c2c1O)N1CCN(CCO)CC1`, in series [1], the LC100 stood at 200 µM and the MTC is 200 µM. In series [2], the selectivity ratio worked out at 1. For the same compound, the selectivity ratio in series [3] came out at 1. The compound also came in with an MEC in series [4] of 200 µM.

On to `O=C(COc1c(OCc2ccccc2)cc2oc(-c3ccccc3)cc(=O)c2c1O)N1CCCC1`, for which, in series [1], the LC100 is > 200 µM and the MTC stood at 100 µM. Besides, in series [2], the selectivity ratio was > 2. Besides, the selectivity ratio in series [3] was 1. In addition, the MEC in series [4] was determined as 100 µM.

For the compound `O=C(COc1c(OCc2ccccc2)cc2oc(-c3ccccc3)cc(=O)c2c1O)N(CCO)CCO`, in series [1], the LC100 was found to be 200 µM and the MTC turned out to be 100 µM. For the same compound, the selectivity ratio in series [2] stood at 2. The selectivity ratio in series [3] is 1. The compound also returned an MEC in series [4] of 100 µM.

Turning to `O=C(O)COc1c(O)cc2oc(-c3ccccc3)cc(=O)c2c1O`, in series [1], the LC100 amounted to 50 µM and the MTC was > 50 µM. In series [4], the MEC was >50 µM.

In series [1], `O=C(COc1c(O)cc2oc(-c3ccccc3)cc(=O)c2c1O)N1CCNCC1` returned an LC100 of 50 µM and an MTC of 15 µM. For the same compound, the selectivity ratio in series [2] amounted to 5. Further, in series [3], the selectivity ratio came to 1.5. In series [4], this compound registered an MEC of 10 µM.

As for `COc1c(OCCCN(C)CCO)c(O)cc2oc(-c3ccccc3)cc(=O)c12`, the LC100 in series [1] is > 200 µM. In series [1], this compound showed an MTC of 100 µM. For the same compound, the selectivity ratio in series [2] was > 2; in series [3] it was 1. This compound returned an MEC in series [4] of 100 µM.

In series [1], `O=c1cc(-c2ccccc2)oc2cc(O)c(OCCCO)c(O)c12` yielded an LC100 of 15 µM and an MTC of 2.5 µM. The selectivity ratio in series [2] was determined as 6. Further, in series [3], the selectivity ratio is 1. Also, the MEC in series [4] was found to be 2.5 µM.

In series [1], `O=c1cc(-c2ccccc2)oc2cc(O)c(OCCCCCCO)c(O)c12` yielded an LC100 of 10 µM and an MTC of 2.5 µM. Moreover, the selectivity ratio in series [2] was found to be 4. Moreover, in series [3], the selectivity ratio is 1. The compound further came in with an MEC in series [4] of 2.5 µM.

For `O=c1cc(-c2ccccc2)oc2cc(O)c(O)c(O)c12` [BAICALEIN], in series [1], the LC100 is 1 µM and the MTC amounted to 0.5 µM. Also, the selectivity ratio in series [2] was 2. Moreover, in series [3], the selectivity ratio came to 1. Moreover, the MEC in series [4] was found to be 0.5 µM.

In series [1], `O=C(COc1c(O)cc2oc(-c3ccccc3)cc(=O)c2c1O)N1CCC(O)CC1` showed an LC100 of 100 µM and an MTC of 50 µM. In addition, the selectivity ratio in series [2] turned out to be 2. The selectivity ratio in series [3] worked out at 1. The compound also came in with an MEC in series [4] of 50 µM.

For `O=C(COc1c(O)cc2oc(-c3ccccc3)cc(=O)c2c1O)N(CCO)CCO`, in series [1], the LC100 is > 200 µM and the MTC is > 200 µM. In addition, the MEC in series [4] is >200 µM.

In series [1], `O=c1cc(-c2ccccc2)oc2cc(O)c(OCCO)c(O)c12` yielded an LC100 of 50 µM and an MTC of 10 µM. In addition, the selectivity ratio in series [2] worked out at 10. In series [3], the selectivity ratio was 2. The same compound displayed an MEC in series [4] of 5 µM.

As to `O=c1cc(-c2ccccc2)oc2cc(OCCCO)c(O)c(O)c12`, in series [1], the LC100 was > 200 µM and the MTC was 100 µM. For the same compound, in series [2], the selectivity ratio was > 2. The selectivity ratio in series [3] is 1. Moreover, the MEC in series [4] amounted to 100 µM.

As for `CC(C)=CCOc1cc2oc(-c3ccccc3)cc(=O)c2c(O)c1O`, in series [1], the LC100 was 100 µM and the MTC worked out at 50 µM. Also, the selectivity ratio in series [2] was determined as 2. For the same compound, in series [3], the selectivity ratio was found to be 1. In addition, the MEC in series [4] was 50 µM.

Take `CCN1CCN(C(=O)COc2c(OCc3ccccc3)cc3oc(-c4ccccc4)cc(=O)c3c2O)CC1`: in series [1], the LC100 entry was “Nd(Insoluble)” and the MTC entry is recorded as “Nd(Insoluble)”.

In series [1], `O=C(COc1c(OCc2ccccc2)cc2oc(-c3ccccc3)cc(=O)c2c1O)N1CCOCC1` yielded an LC100 of 100 µM and an MTC of 50 µM. Further, the selectivity ratio in series [2] was 2. The selectivity ratio in series [3] was found to be 1. The same compound displayed an MEC in series [4] of 50 µM.

For `O=C(COc1c(O)cc2oc(-c3ccccc3)cc(=O)c2c1O)N1CCN(CCO)CC1`, the LC100 in series [1] was > 200 µM. In series [1], this compound displayed an MTC of 100 µM. In addition, the selectivity ratio in series [2] was > 2; in series [3], 1. The compound also came in with an MEC in series [4] of 100 µM.

In series [1], `O=C(COc1c(OCc2ccccc2)cc2oc(-c3ccccc3)cc(=O)c2c1O)NCCO` returned an LC100 of 200 µM and an MTC of 100 µM. The selectivity ratio in series [2] came to 2. The selectivity ratio in series [3] turned out to be 1. In series [4], this compound displayed an MEC of 100 µM.

In series [1], `O=C(COc1c(OCc2ccccc2)cc2oc(-c3ccccc3)cc(=O)c2c1O)N1CCC(O)CC1` came in with an LC100 of 100 µM and an MTC of 25 µM. Besides, in series [2], the selectivity ratio came to 4. Also, the selectivity ratio in series [3] was 1. The compound also returned an MEC in series [4] of 25 µM.

For the compound `O=C(COc1c(O)cc2oc(-c3ccccc3)cc(=O)c2c1O)NCCO`, in series [1], the LC100 was 200 µM and the MTC is 200 µM. Besides, the selectivity ratio in series [2] came out at 1. In addition, in series [3], the selectivity ratio is 1. Also, in series [4], the MEC came to 200 µM.

In series [1], `CN1CCN(C(=O)COc2c(OCc3ccccc3)cc3oc(-c4ccccc4)cc(=O)c3c2O)CC1` displayed an LC100 of 50 µM and an MTC of 10 µM. In series [2], the selectivity ratio was 5. In addition, the selectivity ratio in series [3] was 1. The same compound displayed an MEC in series [4] of 10 µM.

Take `CN(C)CCNC(=O)COc1c(O)cc2oc(-c3ccccc3)cc(=O)c2c1O`: in series [1], the LC100 is > 200 µM and the MTC came to 100 µM. In addition, in series [2], the selectivity ratio was > 2. For the same compound, in series [3], the selectivity ratio came out at 1. Besides, in series [4], the MEC was determined as 100 µM.

In series [1], `O=c1cc(-c2ccccc2)oc2cc(O)c(OCC(O)CO)c(O)c12` (stereo not drawn) yielded an LC100 of 100 µM and an MTC of 50 µM. Further, the selectivity ratio in series [2] turned out to be 2. Moreover, the selectivity ratio in series [3] amounted to 1. The MEC in series [4] was determined as 50 µM.

Turning to `CN1CCN(C(=O)COc2c(O)cc3oc(-c4ccccc4)cc(=O)c3c2O)CC1`, in series [1], the LC100 stood at 50 µM and the MTC was 15 µM. For the same compound, in series [2], the selectivity ratio is 5. For the same compound, the selectivity ratio in series [3] was 1.5. The compound also displayed an MEC in series [4] of 10 µM.

As to `O=C(O)CCC(=O)OCCOc1c(O)cc2oc(-c3ccccc3)cc(=O)c2c1O`, in series [1], the LC100 was found to be 75 µM and the MTC was > 75 µM. Also, the selectivity ratio in series [2] came out at 1.5. The selectivity ratio in series [3] is > 1.5. The compound also displayed an MEC in series [4] of 50 µM.
